Assay results reported in ChEMBL document CHEMBL3861971, “Cinnamoyloxy-mammeisin Isolated from Geopropolis Attenuates Inflammatory Process by Inhibiting Cytokine Production: Involvement of MAPK, AP-1, and NF-κB” (J Nat Prod, 2016).
The source made the active and inactive calls. The calls are words filed in the database; no cut-off is given here.

Assays:
RAW264.7 [1] = assay: Inhibition of JNK phosphorylation in peptidoglycan-stimulated mouse RAW264.7 cells at 6 uM pretreated for 30 mins followed by peptidoglycan stimulation for 15 mins by Western blot method; format: cell-based
Procedure, shortened: (§1)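 RAW 264.7 cells (2×10^6/well) pretreated with 6 µM 30 min before PG 5 µg/mL. Lysed with RIPA plus protease/phosphatase inhibitors after 15 min of stimulation. Phospho-ERK1/2, SAPK/JNK and p38 detected by Western blot with chemiluminescence. n = 3 or 4.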

Mus musculus [2] = assay: Antiinflammatory activity in specific pathogen-free C57BL/6 mouse assessed as inhibition of mBSA-induced neutrophil migration into joint cavity at 100 ug/kg, administered post 21 days of immunization subcutaneously for 30 mins prior to mBSA challenge measured after 6 hrs by cell counting method; format: functional
Procedure, shortened: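 C57BL/6 SPF males immunized sc with mBSA 500 µg in Complete Freund's adjuvant/PBS emulsion, boosted days 7 and 14 with Incomplete Freund's adjuvant plus mBSA. Compound given sc 30 min before ia mBSA 30 µg/joint on day 21. At 6 h joint cavity washed with PBS/EDTA, then total and differential leukocyte counts.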

Mus musculus [3] = assay: Antiinflammatory activity in specific pathogen-free C57BL/6 mouse assessed as reduction in carrageenan-induced CXCL2/MIP-2 release in peritoneal cavity at 300 ug/kg administered subcutaneously for 30 mins prior to carrageenan challenge measured after 3 hrs by ELISA; format: functional
Procedure, shortened: (§2)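 Mice (male C57BL/6 SPF) dosed sc in 1% DMSO/PBS 30 min ahead of ip carrageenan 500 µg/cavity. Peritoneal cavity sampled at 1.5 h for TNF-α and at 3 h for CXCL2/MIP-2. Levels measured by ELISA, expressed as pg/mL or pg/mg tissue.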

RAW264.7 [4] = assay: Antiinflammatory activity in mouse RAW264.7 cells assessed as inhibition of peptidoglycan-stimulated CXCL2/MIP-2 release at 0.6 to 6 uM pretreated 30 mins prior to peptidoglycan challenge measured after 4 hrs by ELISA; format: functional, cell-based
Procedure, shortened: (§3)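 RAW 264.7 cells grown in RPMI/10% FBS, plated at 2×10^5/well overnight. Pretreated with 0.6, 2 or 6 µM 30 min before PG 5 µg/mL or LPS 10 ng/mL. Supernatant collected at 4 h for TNF-α and CXCL2/MIP-2 ELISA. Mean ± SEM, n = 3–5.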

Mus musculus [5] = assay: Antiinflammatory activity in specific pathogen-free C57BL/6 mouse assessed as inhibition of carrageenan-induced neutrophil migration into peritoneal cavity at 300 ug/kg, administered subcutaneously for 30 mins prior to carrageenan challenge measured after 4 hrs using Neubauer chamber by optical microscopic analysis; format: functional
Procedure, shortened: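 Male C57BL/6 SPF mice (20–22 g) pretreated sc (vehicle 1% DMSO in PBS), 30 min before ip carrageenan 500 µg/cavity. Peritoneal neutrophils determined 4 h later. Differential count of 100 cells by optical microscopy (100×). Expressed as neutrophils per cavity.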

RAW264.7 [6] = assay: Antiinflammatory activity in mouse RAW264.7 cells assessed as inhibition of peptidoglycan-stimulated TNFalpha production at 0.6 to 6 uM pretreated 30 mins prior to peptidoglycan challenge measured after 4 hrs by ELISA; format: functional, cell-based; procedure, shortened: as §3
Mus musculus [7] = assay: Antiinflammatory activity in specific pathogen-free C57BL/6 mouse assessed as reduction in mBSA-induced myeloperoxidase activity in joint cavity at 100 ug/kg administered post 21 days of immunization subcutaneously for 30 mins prior to mBSA challenge measured after 6 hrs by bioluminescence assay; format: functional
Procedure, shortened: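 mBSA-immunized C57BL/6 mice pretreated sc 30 min before ia mBSA 30 µg/joint. At 6 h, under anesthesia, mice given ip bioluminescent myeloperoxidase probe 100 mg/kg. Joints imaged on IVIS Spectrum, read out as radiance (p/sec/cm²/sr).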

RAW264.7 [8] = assay: Antiinflammatory activity in mouse RAW264.7 cells assessed as inhibition of LPS-stimulated CXCL2/MIP-2 release at 0.6 to 6 uM pretreated 30 mins prior to LPS challenge measured after 4 hrs by ELISA; format: functional, cell-based; procedure, shortened: as §3
Mus musculus [9] = assay: Anti-inflammatory activity in specific pathogen-free C57BL/6 mouse assessed as reduction in carrageenan-induced TNF-alpha release in peritoneal cavity at 300 ug/kg administered subcutaneously for 30 mins prior to carrageenan challenge measured after 1.5 hrs by ELISA; format: functional; procedure, shortened: as §2
[10] = target: MAP kinase p38 (Mus musculus) (UniProt P47811+O08911+Q9WUI1+Q9Z1B7); assay: Inhibition of MAPK p38 phosphorylation in peptidoglycan-stimulated mouse RAW264.7 cells at 6 uM pretreated for 30 mins followed by peptidoglycan stimulation for 15 mins by Western blot method; format: cell-based; procedure, shortened: as §1
Mus musculus [11] = organism: Mus musculus; assay: Cytotoxicity against mouse RAW264.7 cells at 6 uM measured after 4 hrs by MTT assay; format: toxicity, cell-based; conditions: raw264.7, 4 h
Procedure, shortened: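 RAW 264.7 cells (2×10^5/well, overnight) exposed to 6 µM for 4 h. MTT 1 mg/mL in RPMI added for 2 h. Formazan taken up in absolute ethanol and absorbance read at 540 nm.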

[12] = target: Transcription factor Jun (Mus musculus) (UniProt P05627); assay: Inhibition of c-jun phosphorylation in peptidoglycan-stimulated mouse RAW264.7 cells at 6 uM pretreated for 30 mins followed by peptidoglycan stimulation for 30 mins by immunofluorescence method
Mus musculus [13] = organism: Mus musculus; assay: Cytotoxicity against mouse RAW264.7 cells assessed as induction of apoptosis at 6 uM measured after 4 hrs by Annexin V-FTIC/propidium iodide staining-based flow cytometric analysis; format: toxicity, cell-based; conditions: raw264.7, 4 h
Procedure, shortened: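 RAW 264.7 cells (2×10^6/well, overnight) exposed to 6 µM for 4 h, then washed into annexin buffer. Stained with annexin V-FITC (1:50, 4 °C, 20 min) and then PI (1:100). Analysed by flow cytometry, about 10 000 gated events. Three to four separate experiments.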

[14] = target: Mitogen-activated protein kinase 1 and 3 (ERK2 and ERK1) (Mus musculus) (UniProt P63085+Q63844); assay: Inhibition of ERK1/2 phosphorylation in peptidoglycan-stimulated mouse RAW264.7 cells at 6 uM pretreated for 30 mins followed by peptidoglycan stimulation for 15 mins by Western blot method; format: cell-based; procedure, shortened: as §1
RAW264.7 [15] = assay: Inhibition of NFkappaB activation (unknown origin) expressed in mouse RAW264.7 cells at 0.6 to 6 uM pretreated for 30 mins followed by peptidoglycan challenge measured after 4 hrs by luciferase reporter gene assay; format: cell-based; conditions: Homo sapiens
Procedure, shortened: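 RAW 264.7 cells stably carrying an NF-κB-driven luciferase reporter, plated at 3×10^5/well overnight. Pretreated with 0.6–6 µM 30 min before PG 5 µg/mL. Lysed in Tris-NaCl-Tween buffer at 4 h, luciferin reagent added and luminescence read. n = 3–5.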

RAW264.7 [16] = assay: Antiinflammatory activity in mouse RAW264.7 cells assessed as inhibition of LPS-stimulated TNFalpha production at 0.6 to 6 uM pretreated 30 mins prior to LPS challenge measured after 4 hrs by ELISA; format: functional, cell-based; procedure, shortened: as §3
Mus musculus [17] = assay: (§4) Antiinflammatory activity in specific pathogen-free C57BL/6 mouse assessed as inhibition of carrageenan-induced leukocyte adhesion in mesenteric venules at 300 ug/kg administered subcutaneously for 30 mins prior to carrageenan challenge measured after 4 hrs by intravital microscopy; format: functional
Mus musculus [18] = assay: as §4, with “Anti-inflammatory” for “Antiinflammatory”, “rolling into” for “adhesion in”, “2” for “4”, “hrs for 10 mins” for “hrs”, “microscopic analysis” for “microscopy”; format: functional
Mus musculus [19] = assay: Antiinflammatory activity in specific pathogen-free C57BL/6 mouse assessed as reduction of mBSA-induced TNF-alpha release in joint cavity at 100 ug/kg, administered post 21 days of immunization subcutaneously for 30 mins prior mBSA challenge measured after 1.5 hrs by ELISA; format: functional
Procedure, shortened: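 Immunized mice (mBSA/Freund's adjuvant, boosts days 7 and 14) treated sc 30 min before day-21 ia mBSA 30 µg/joint. TNF-α in the joint measured by ELISA 1.5 h after challenge.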

Chain of Transcription factor Jun (Mus musculus) (P05627 whole entry): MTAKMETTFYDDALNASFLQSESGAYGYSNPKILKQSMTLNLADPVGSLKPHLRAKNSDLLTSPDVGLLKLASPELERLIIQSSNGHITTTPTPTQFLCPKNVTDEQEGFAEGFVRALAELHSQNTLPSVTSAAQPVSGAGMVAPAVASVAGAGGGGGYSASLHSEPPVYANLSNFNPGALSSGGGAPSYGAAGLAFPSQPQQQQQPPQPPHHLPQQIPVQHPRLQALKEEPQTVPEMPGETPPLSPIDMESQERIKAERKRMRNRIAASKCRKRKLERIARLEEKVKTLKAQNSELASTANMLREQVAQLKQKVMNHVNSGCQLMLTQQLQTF
Chain of Mitogen-activated protein kinase 1 and 3 (ERK2 and ERK1) (Mus musculus) (P63085 whole entry, looked up): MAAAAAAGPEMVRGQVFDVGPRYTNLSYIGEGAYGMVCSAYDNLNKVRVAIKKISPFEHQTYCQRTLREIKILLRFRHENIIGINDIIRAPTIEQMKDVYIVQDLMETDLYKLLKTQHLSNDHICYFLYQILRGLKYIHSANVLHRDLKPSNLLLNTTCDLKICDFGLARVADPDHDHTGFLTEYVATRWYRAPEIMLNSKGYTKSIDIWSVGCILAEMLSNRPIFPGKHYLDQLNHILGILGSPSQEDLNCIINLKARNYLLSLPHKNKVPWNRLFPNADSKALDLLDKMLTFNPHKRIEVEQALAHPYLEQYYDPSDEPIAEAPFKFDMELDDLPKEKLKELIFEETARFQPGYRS
Chain of Mitogen-activated protein kinase 1 and 3 (ERK2 and ERK1) (Mus musculus) (Q63844 whole entry, looked up): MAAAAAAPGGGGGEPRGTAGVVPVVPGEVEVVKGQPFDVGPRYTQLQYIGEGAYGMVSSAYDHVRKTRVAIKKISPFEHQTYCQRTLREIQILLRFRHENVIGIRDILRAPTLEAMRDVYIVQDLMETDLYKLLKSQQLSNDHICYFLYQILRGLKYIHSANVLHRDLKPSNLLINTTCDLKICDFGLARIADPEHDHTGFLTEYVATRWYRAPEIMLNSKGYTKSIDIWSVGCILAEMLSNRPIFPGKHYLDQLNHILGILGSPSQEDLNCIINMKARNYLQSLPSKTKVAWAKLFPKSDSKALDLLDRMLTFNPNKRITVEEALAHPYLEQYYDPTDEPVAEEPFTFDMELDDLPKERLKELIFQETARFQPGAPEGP

Activity (Mus musculus [7]): Active
inhibition [10]: Active
inhibition [12]: Active
inhibition [14]: Active
SMILES: CC(C)=CCc1c(O)c(C(=O)CC(C)COC(=O)/C=C/c2ccccc2)c(O)c2c(-c3ccccc3)cc(=O)oc12 (centres undefined)
inhibition (RAW264.7 [1]): Active
inhibition (Mus musculus [2]): Active
Activity (Mus musculus [3]): Active
inhibition (RAW264.7 [4]): Active
inhibition (Mus musculus [5]): Active
inhibition (RAW264.7 [6]): Active
inhibition (RAW264.7 [8]): Active
Activity (Mus musculus [9]): Active
Activity (Mus musculus [11]): Non-Toxic
Activity (Mus musculus [13]): Non-Toxic
inhibition (RAW264.7 [15]): Active
inhibition (RAW264.7 [16]): Active
inhibition (Mus musculus [17]): Active
inhibition (Mus musculus [18]): Active
Activity (Mus musculus [19]): Active
